Assay results: ChEMBL document CHEMBL4038278, “Structural modifications of diarylpyrimidines (DAPYs) as HIV-1 NNRTIs: Synthesis, anti-HIV activities and SAR” (Bioorg Med Chem, 2017)

Experiments:
[1] = test system: Human immunodeficiency virus 2; assay: Antiviral activity against HIV-2 ROD infected in human MT4 cells assessed as protection against virus induced cytopathic effect measured at 5 days post infection by MTT assay; assay type: functional, cell-based; details: Human immunodeficiency virus 2, ISOLATE ROD, MT4, 120 h
In short: (§1)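 MT-4 cells spun down (5 min, 220 g), resuspended at 6 x 10^5 cells/mL and infected with 100-300 CCID50 virus. Serial 5-fold compound dilutions added at infection, triplicate wells. After 5 days, viability read by MTT reduction at 540 and 690 nm using the median of three wells. […] Mean of at least three independent experiments.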

[2] = Selectivity index, ratio of CC50 for human MT4 cells to EC50 for HIV-1 3B wild type reverse transcriptase infected in human MT4 cells; assay type: toxicity, cell-based; details: read-out: Ratio CC50/EC50
In short: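 SI calculated as CC50 in mock-infected MT-4 cells divided by EC50 against HIV-1 IIIB. Both values come from the same 5-day MTT run, with infected and mock-infected triplicate series tested in parallel.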

[3] = Cytotoxicity against human MT4 cells assessed as reduction in cell viability after 5 days by MTT assay; assay type: cell-based
In short: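 Mock-infected exponentially growing MT-4 cells (6 x 10^5 cells/mL) given serial 5-fold compound dilutions in triplicate wells in parallel with the infected series. Viability measured by MTT after 5 days, absorbance at 540/690 nm, median of three wells. […] Mean of at least three independent experiments.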

[4] = Inhibition of HIV-1 3B wild type reverse transcriptase infected in human MT4 cells assessed as protection against virus-induced cytopathic effect measured at 5 days post infection by MTT assay; assay type: cell-based; details: Human immunodeficiency virus 1, 3B, MT4, 120 h; in short: as §1

| Structure (SMILES) | EC50 [1] [µM] | selectivity ratio [2] | CC50 at 120 h [3] [µM] | EC50 [4] [µM] |
| --- | --- | --- | --- | --- |
| N#Cc1ccc(Nc2nccc(OCc3ccc(F)cc3)n2)cc1 | > 81 | 88 | 81 | 0.92 |
| Cc1cc(C)nc(Sc2ccnc(Nc3ccc(C#N)cc3)n2)n1 | > 224 | 8 | 224 | 27 |
| CN(C)c1ccnc(Nc2ccc(C#N)cc2)n1 | > 34 | < 1 | 34 | > 34 |
| N#Cc1ccc(Nc2nccc(OCc3cccc(Cl)c3)n2)cc1 | > 153 | 3120 | 153 | 0.049 |
| Cc1cc(C#N)cc(C)c1Oc1nc(Nc2ccc(C#N)cc2)nc(N)c1Br [ETRAVIRINE] |  |  | 1.9 | 0.0042 |
| N#Cc1ccc(Nc2nccc(OCc3ccccc3F)n2)cc1 | > 151 | 26000 | 151 | 0.0058 |
| COc1ccccc1COc1ccnc(Nc2ccc(C#N)cc2)n1 | > 8.9 | 356 | 8.9 | 0.027 |
| O=C1Nc2ccc(Cl)cc2[C@@](C#CC2CC2)(C(F)(F)F)O1 [EFAVIRENZ] |  |  |  | 0.0073 |
| N#Cc1ccc(Nc2nccc(OCc3cccc4ccccc34)n2)cc1 | > 7.7 | 513 | 7.7 | 0.015 |
| N#Cc1ccc(Nc2nccc(OCc3ccccc3)n2)cc1 | > 13 | 591 | 13 | 0.022 |
| COc1cc(COc2ccnc(Nc3ccc(C#N)cc3)n2)cc(OC)c1 | > 44 | 4940 | 44.2 | 0.0089 |
| N#Cc1ccc(Nc2nccc(OCc3ccccc3Cl)n2)cc1 | > 146 | 4420 | 146 | 0.034 |
| COc1cccc(COc2ccnc(Nc3ccc(C#N)cc3)n2)c1 | > 118 | 4720 | 118 | 0.025 |
| N#Cc1ccc(Nc2nccc(OCc3ccc4ccccc4c3)n2)cc1 | > 212 | 1250 | 212 | 0.17 |
| N#Cc1ccc(Nc2nccc(OCc3cccc(Br)c3)n2)cc1 | > 221 | 4600 | 221 | 0.048 |
| N#Cc1ccc(Nc2nccc(OCc3cccc(F)c3)n2)cc1 | > 105 | 7500 | 105 | 0.014 |
| Cc1cccc(COc2ccnc(Nc3ccc(C#N)cc3)n2)c1 | > 30 | 3410 | 30 | 0.0088 |
| N#Cc1ccc(Nc2nccc(OCc3ccc(Br)cc3)n2)cc1 | > 16 | 3.4 | 16 | 4.7 |

| Structure (SMILES) | EC50 [1] [µM] | selectivity ratio [2] | CC50 at 120 h [3] [µM] | EC50 [4] [µM] |
| --- | --- | --- | --- | --- |
| N#Cc1ccc(Nc2nccc(OCc3cc(F)ccc3Br)n2)cc1 | > 190 | 4870 | 190 | 0.039 |
| N#Cc1ccc(Nc2nccc(OCc3ccccc3C#N)n2)cc1 | > 113 | 8070 | 113 | 0.014 |
| COc1ccc(COc2ccnc(Nc3ccc(C#N)cc3)n2)cc1 | > 102 | 102 | 102 | 1 |
| Cc1ccnc2c1NC(=O)c1cccnc1N2C1CC1 [NEVIRAPINE] |  |  | > 15 | 0.21 |
| N#Cc1ccc(Nc2nccc(OCc3ccc(Cl)cc3)n2)cc1 | > 156 | 186 | 156 | 0.84 |
| N#Cc1ccc(Nc2nccc(OCc3cccc(C#N)c3)n2)cc1 | > 4.1 | 23 | 4.1 | 0.18 |
| CC(C)Nc1cccnc1N1CCN(C(=O)c2cc3cc(NS(C)(=O)=O)ccc3[nH]2)CC1 [DELAVIRDINE] |  |  | 23 | 0.037 |
| Cc1cn([C@H]2C[C@H](N=[N+]=[N-])[C@@H](CO)O2)c(=O)[nH]c1=O [ZIDOVUDINE] |  |  |  | 0.011 |
| Cc1ccc(COc2ccnc(Nc3ccc(C#N)cc3)n2)cc1 | > 81 | 495 | 81 | 0.16 |
| N#Cc1ccc(Nc2nccc(NCc3ccccn3)n2)cc1 | > 8.5 | 1120 | 8.5 | 0.0076 |
| N#Cc1ccc(Nc2nccc(OCc3ccccc3Br)n2)cc1 | > 130 | 3610 | 130 | 0.036 |
| N#Cc1ccc(Nc2nccc(OCc3ccc(Br)cc3F)n2)cc1 | > 141 | 641 | 141 | 0.22 |
| N#Cc1ccc(Nc2nccc(OCc3cccc(C(F)(F)F)c3)n2)cc1 | > 118 | 193 | 118 | 0.61 |
| N#Cc1ccc(Nc2nccc(OCc3ccccc3C(F)(F)F)n2)cc1 | > 173 | 102 | 173 | 1.7 |
| N#Cc1ccc(COc2ccnc(Nc3ccc(C#N)cc3)n2)cc1 | > 209 | 149 | 209 | 1.4 |
| N#Cc1ccc(Nc2nccc(OCc3cccnc3)n2)cc1 | > 6.4 | 8 | 6.4 | 0.77 |
| Cc1ccccc1COc1ccnc(Nc2ccc(C#N)cc2)n1 | > 12 | 75 | 12 | 0.16 |
